Test results: ChEMBL document CHEMBL3228003, “Synthesis of angiotensin II analogues by incorporating beta-homotyrosine or beta-homoisoleucine residues” (J Med Chem, 1979)

What was measured:
[1] = Stability of the compound assessed as microsomal leucine aminopeptidase (unknown origin)-mediated liberation of sarcosine, arginine and valine after 2 hrs by TLC analysis; type: ADME, Homo sapiens
Method in brief: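 Peptide (2 mg) in 0.4 mL of 0.5 mol Tris, pH 8.5, plus 0.1 mL of 0.025 mol MnCl2, was incubated at 37 °C with 0.2 mg of microsomal leucine aminopeptidase (25 units/1.83 mg). Acetic acid was added and the mixture lyophilized. Liberated amino acids were detected by TLC and amino acid analysis.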

Rattus norvegicus [2] = species on record: Rattus norvegicus; assay: Effect on pressor activity in vagotomized and ganglion-blocked rat relative to angiotensin 2; type: functional
Method in brief: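 Pressor response was measured in vagotomized, ganglion-blocked rats by the single-injection procedure. Activity is expressed as a percentage of the pressor activity of angiotensin II, with n injections per value.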

Rattus norvegicus [3] = species on record: Rattus norvegicus; assay: Effect on pressor activity in vagotomized and ganglion-blocked rat assessed as duration of action relative to angiotensin 2; type: functional
Method in brief: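 Vagotomized, ganglion-blocked rats received single injections. Duration of action, timed from injection until blood pressure returns to control levels, is compared against an equipressor dose of angiotensin II given by the same procedure.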

[4] = Stability of the compound assessed as beef pancreas alpha-chymotrypsin-mediated drug degradation up to 3 hrs by TLC analysis; type: ADME, Bos taurus; details: cattle, isolated protein
Method in brief: (§1)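 Peptide (5 mg) in 0.5 mL of 0.1 mol ammonium acetate buffer, pH 7.5, was incubated at 37 °C with 0.4 mg of thrice-crystallized bovine pancreatic α-chymotrypsin suspended in buffer. The reaction was stopped with acetic acid, the mixture lyophilized, and fragments checked by TLC on cellulose in suitable solvents.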

Rattus norvegicus [5] = species on record: Rattus norvegicus; assay: Effect on pressor activity in vagotomized and ganglion-blocked rat assessed as duration of action; type: functional
Method in brief: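 Single-injection pressor test in vagotomized, ganglion-blocked rats. Duration of action runs from peptide injection until blood pressure returns to control values.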

[6] = Stability of the compound assessed as microsomal leucine aminopeptidase (unknown origin)-mediated liberation of aspartic acid from position 1 after 5 mins by TLC analysis
[7] = Stability of the compound assessed as beef pancreas alpha-chymotrypsin-mediated drug degradation into 2 tetrapeptides after 15 to 20 mins by TLC analysis; type: ADME, Bos taurus; details: cattle, isolated protein; method in brief: as §1

SMILES | Stability [1] | Stability [4] | Stability [6] | Stability [7] | Activity (Rattus norvegicus [2]) [%] | Time (Rattus norvegicus [3]) [min] | Time (Rattus norvegicus [5]) [min]
CC[C@H](C)[C@@H](CC(=O)N[C@@H](Cc1cnc[nH]1)C(=O)N1CCC[C@H]1C(=O)N[C@@H](Cc1ccccc1)C(=O)O)NC(=O)[C@H](Cc1ccc(O)cc1)NC(=O)[C@@H](NC(=O)[C@H](CCCNC(=N)N)NC(=O)CNC)C(C)C | Stable | Stable |  |  | 29.2 | 5.3 | 4.7
CC[C@H](C)[C@H](NC(=O)[C@H](Cc1ccc(O)cc1)NC(=O)[C@@H](NC(=O)[C@H](CCCNC(=N)N)NC(=O)[C@@H](N)CC(=O)O)C(C)C)C(=O)N[C@@H](Cc1cnc[nH]1)C(=O)N1CCC[C@H]1C(=O)N[C@@H](Cc1ccccc1)C(=O)O [ANGIOTENSIN II] |  |  | Unstable | Unstable |  |  | 

Further lines, with some results ahead:

Stability [1] | Stability [4] | Stability [6] | Stability [7] | SMILES | Activity (Rattus norvegicus [2]) [%] | Time (Rattus norvegicus [3]) [min] | Time (Rattus norvegicus [5]) [min]
Stable |  |  |  | CC[C@H](C)[C@H](NC(=O)[C@H](Cc1ccc(O)cc1)NC(=O)[C@@H](NC(=O)[C@H](CCCNC(=N)N)NC(=O)CNC)C(C)C)C(=O)N[C@@H](Cc1cnc[nH]1)C(=O)N1CCC[C@H]1C(=O)N[C@@H](Cc1ccccc1)C(=O)O |  |  | 
Stable | Stable |  |  | CC[C@H](C)[C@H](NC(=O)C[C@H](Cc1ccc(O)cc1)NC(=O)[C@@H](NC(=O)[C@H](CCCNC(=N)N)NC(=O)CNC)C(C)C)C(=O)N[C@@H](Cc1cnc[nH]1)C(=O)N1CCC[C@H]1C(=O)N[C@@H](Cc1ccccc1)C(=O)O | 1.98 | 5.2 | 5.5
 | Stable | Unstable |  | CC[C@H](C)[C@@H](CC(=O)N[C@@H](Cc1cnc[nH]1)C(=O)N1CCC[C@H]1C(=O)N[C@@H](Cc1ccccc1)C(=O)O)NC(=O)[C@H](Cc1ccc(O)cc1)NC(=O)[C@@H](NC(=O)[C@H](CCCNC(=N)N)NC(=O)[C@@H](N)CC(=O)O)C(C)C | 2.82 | 6.3 | 6.7
